# Results from article PMC6884402 (ACS infectious diseases, 2018).
# Entries after “also recorded” stand apart in the source; their conditions may differ.
# Tests used:
# [1] = test system: human cyt bc1; conditions: cited from earlier work
# [2] = test system: virulent Type I RH strain of T. gondii that expresses luciferase; experiment: In vivo efficacy against acute toxoplasmosis in mice; design: species or system Toxoplasma gondii; conditions: 5 mg/kg orally for 5 days; for luminescence from infection: at day 13 / prior to euthanasia; for survival of infected mice: CF-1 mice, 4 per group
# [3] = test system: S. cerevisiae cyt bc1; conditions: cited from earlier work
# [4] = test system: T. gondii RH strain with T222P substitution in the cyt b Qi site; experiment: T. gondii T222P strain proliferation assay; format: cell-based, Toxoplasma gondii
# Outline: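 Compounds were DMSO-diluted (≤0.5% final) over human foreskin fibroblast monolayers. Wild-type or Thr222Pro RH tachyzoites (4000/well) expressing gfp and β-galactosidase were added; the mutant came from chemical mutagenesis plus selection. After 72 h at 37°C, 5% CO2, cells were lysed and chlorophenol red β-galactopyranoside added for 4 h, read spectrophotometrically. Each run ≥3 times in quadruplicate. Resistance is the T222P/wild-type EC50 ratio.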
# [5] = test system: RH strain of T. gondii expressing β-galactosidase (wild type cyt b); experiment: 72h T. gondii tachyzoite proliferation assay; format: cell-based; conditions: Toxoplasma gondii, read-out: T. gondii EC50
# [6] = test system: Dd2 P. falciparum strain; experiment: 72h P. falciparum blood stage proliferation assay; format: cell-based; conditions: Plasmodium falciparum, DD2, 72 h, read-out: Dd2 EC50 (P. falciparum)
# Outline: (§1)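 Dd2 or I22L clone (I22L selected from Dd2 under quinolone pressure) blood stages in 2-fold dilution series, in triplicate. Final hematocrit 2% (v/v), starting parasitemia 0.2%. Incubated 72 h at 37°C under 5% CO2/5% O2/90% N2. SYBR Green I dye-detergent added for 1 h at room temperature in the dark, then fluorescence read. EC50 is the mean of ≥3 experiments. […]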
# [7] = test system: P. falciparum Dd2 strain with I22L substitution in cytochrome b; experiment: P. falciparum I22L strain proliferation assay; format: cell-based, Plasmodium falciparum
# Outline: as §1
# [8] = test system: N. caninum; conditions: 10mg/kg dose; cited from earlier work
# [9] = cited from earlier work
# [10] = rats, orally at 5 mk/kg; cited from earlier work
# [11] = test system: Plasmodium; conditions: single dose of 1 mg/kg; cited from earlier work
smiles,measurement,setting,value
"O=C1C(O)=C([C@H]2CC[C@H](c3ccc(Cl)cc3)CC2)C(=O)c2ccccc21 [ATV, Atovaquone, reference compound]",activity against human cyt bc1,[1],has activity
same,T. gondii DNA in brain (quantitative real-time PCR),[2],developed both systemic and brain infection
same,T. gondii DNA in spleen (quantitative real-time PCR),[2],developed both systemic and brain infection
same,luminescence from infection,[2],detectable in the 2 surviving mice
Cc1[nH]c2ccccc2c(=O)c1-c1ccc(Oc2ccc(OC(F)(F)F)cc2)cc1 [Compound 1B],activity against yeast (S. cerevisiae) cyt bc1,[3],has activity
same,activity against human cyt bc1,[1],has activity
COc1ccc2c(=O)c(-c3ccc(Oc4ccc(OC(F)(F)F)cc4)cc3)c(C)[nH]c2c1 [Compound 2B],activity against yeast (S. cerevisiae) cyt bc1,[3],do not inhibit
same,activity against human cyt bc1,[1],do not inhibit
same,resistance caused by T222P substitution in T. gondii,[4],causes resistance
"CCCCCCCCCCCc1c(C)[nH]c2cc(OC)ccc2c1=O [Compound 2C, 7-methoxy-2-methyl-3-undecylquinolin-4(1H)-one]",EC50,[5],0.37 nM
same,EC50,[6],1.8 nM
COc1cc2[nH]c(C)c(-c3ccc(Oc4ccc(OC(F)(F)F)cc4)cc3)c(=O)c2cc1F [Compound 3B],activity against yeast (S. cerevisiae) cyt bc1,[3],do not inhibit
same,activity against human cyt bc1,[1],do not inhibit
same,resistance caused by T222P substitution in T. gondii,[4],causes resistance
same,T. gondii DNA in brain (quantitative real-time PCR),[2],evidence of brain infection by PCR that was similar to controls
same,luminescence from infection,[2],3 of 4 mice did not have luminescence
same,T. gondii DNA in brain (quantitative real-time PCR),[2]; listed as ELQ-316,had T. gondii infection in brain tissue
same,T. gondii DNA in spleen (quantitative real-time PCR),[2]; listed as ELQ-316,not detected above the limits of detection in the spleen of 3 of 4 mice
COc1cc2[nH]c(C)c(-c3ccc(Oc4ccc(OC(F)(F)F)cc4)cc3)c(=O)c2cc1Cl [Compound 4B],activity against yeast (S. cerevisiae) cyt bc1,[3],do not inhibit
same,activity against human cyt bc1,[1],do not inhibit
same,resistance caused by T222P substitution in T. gondii,[4],causes resistance
same,resistance caused by I22L substitution in P. falciparum,[7],causes resistance
Cc1[nH]c2cc(F)cc(F)c2c(=O)c1-c1ccc(Oc2ccc(OC(F)(F)F)cc2)cc1 [Compound 8B],efficacy against N. caninum infection,[8],effective in reducing infection
same,toxicity in general cell assays and in vivo efficacy studies,[9],toxicity was not observed
same,site of inhibition in S. cerevisiae cyt b,[3],inhibit both the Qo and Qi site
same,activity against human cyt bc1,[1],has activity
same,maximum concentration,[10],71.2 ng/mL
same,efficacy in a mouse model of malaria,[11],curative
same,T. gondii DNA in brain (quantitative real-time PCR),[2],not detected
same,T. gondii DNA in spleen (quantitative real-time PCR),[2],not detected
same,survival of infected mice,[2],survived until day 32; also recorded: all mice survived
same,survival of infected mice,[2]; listed as ELQ-400,alive at the completion of the experiment
same,T. gondii DNA in brain (quantitative real-time PCR),[2]; listed as ELQ-400,did not have infection detectable by PCR
same,T. gondii DNA in spleen (quantitative real-time PCR),[2]; listed as ELQ-400,none of the mice
